Source: ChEMBL document CHEMBL4138048, “Synthesis of substituted 2H-benzo[e]indazole-9-carboxylate as a potent antihyperglycemic agent that may act through IRS-1, Akt and GSK-3β pathways” (Medchemcomm, 2017)
Activity calls are given as the source filed them. No cut-off for these calls is given here.

What was measured:
L6 = assay: Stimulation of [3H]2-deoxyglucose uptake in rat L6 cells at 10 uM incubated for 16 hrs by scintillation counting method; assay type: functional, cell-based
In short: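 L6 myotubes incubated with the compound […]; insulin at 100 nM for 20 min served as the positive control. Uptake of ³H-2-deoxyglucose measured and expressed as fold stimulation relative to the control condition.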

HepG2 = assay: Stimulation of [3H]2-deoxyglucose uptake in human HepG2 cells at 10 uM incubated for 16 hrs by scintillation counting method; assay type: functional, cell-based

Row | Compound | Activity (L6) | Activity (HepG2)
1 | COC(=O)c1c(SC)cc(-c2cccs2)c2c1-c1cn(-c3ccccc3)nc1CC2 | inactive | –
2 | COC(=O)c1c(SC)cc(-c2ccc(Br)cc2)c2c1-c1cn(-c3ccccc3)nc1CC2 | inactive | –
3 | COC(=O)c1c(SC)cc(-c2ccc3ccc4cccc5ccc2c3c45)c2c1-c1cn(-c3ccccc3)nc1CC2 | inactive | –
4 | CN(C)C(=N)NC(=N)N | – | Active
5 | COC(=O)c1c(SC)cc(-c2ccc(OC)cc2)c2c1-c1cn(-c3ccccc3)nc1CC2 | inactive | –
6 | COC(=O)c1c(SC)cc(-c2ccccc2)c2c1-c1cn(-c3ccccc3)nc1CC2 | inactive | –
